Measured values reported in ChEMBL document CHEMBL1122350, “Ferric ion sequestering agents. 11. Synthesis and kinetics of iron removal from transferrin of catechoyl derivatives of desferrioxamine B” (J Med Chem, 1983).

Tests used:
[1] = molecular target: Serotransferrin (Homo sapiens) (UniProt P02787); assay: Ability to remove iron from human iron transport protein transferrin, at a concentration of 1.2mM, expressed as % iron removal in 30 minutes; format: functional
How it was run: (§1)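 Diferric transferrin was made from apotransferrin saturated with fresh Fe(NTA)2^3-, then gel-filtered in 0.1 M NaClO4/0.1 M Tris-HCl pH 7.4 (≥95% saturation by A280/A466 ≤24, A428/A466 = 0.85). The ligand was dissolved in 0.1 M Tris-HCl pH 7.4 with slight heating and mixed 1:1 with transferrin ([Fe2Tf] 2.9 × 10^-5 M) at 25.0 °C. Visible spectra were followed at 466 nm, and % iron removed was read at 30 min.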

[2] = molecular target: Serotransferrin (Homo sapiens) (UniProt P02787); assay: Ability to remove iron from transferrin, at a concentration of 0.1 mM, expressed as % iron removal in 30 minutes; format: functional; details: 0.2 mM; in the assay text read “0.2 mM” for “0.1 mM”; how it was run: as §1
[3] = Relative effectiveness at a concentration of 0.2mM, on removal of Fe from transferrin as compared to Desferal; format: functional
How it was run: (§2)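 Iron removal was measured spectrophotometrically from diferric transferrin (2.9 × 10^-5 M) in 0.1 M Tris-HCl pH 7.4 at 25.0 °C. A rough second-order rate constant k2 was taken as the % iron removed after 30 min divided by the initial ferric transferrin and ligand concentrations. The value is expressed as the ratio to the Desferal k2.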

[4] = molecular target: Serotransferrin (Homo sapiens) (UniProt P02787); assay: Ability to remove iron from human iron transport protein transferrin, at a concentration of 20 mM, expressed as % iron removal in 30 minutes; format: functional
[5] = Relative effectiveness at a concentration of 20 mM, on removal of Fe from transferrin as compared to Desferal; format: functional
[6] = molecular target: Serotransferrin (Homo sapiens) (UniProt P02787); assay: Ability to remove iron from human iron transport protein transferrin, at a concentration of 0.1 mM, expressed as % iron removal in 30 minutes; format: functional; how it was run: as §1
[7] = Relative effectiveness at a concentration of 0.1 mM, on removal of Fe from transferrin as compared to Desferal; format: functional; how it was run: as §2
[8] = molecular target: Serotransferrin (Homo sapiens) (UniProt P02787); assay: Ability to remove iron from human iron transport protein transferrin, at a concentration of 0.2 mM, expressed as % iron removal in 30 minutes; format: functional; how it was run: as §1
[9] = molecular target: Serotransferrin (Homo sapiens) (UniProt P02787); assay: Ability to remove iron from transferrin, at a concentration of 0.2 mM, expressed as % iron removal in 30 minutes; format: functional; how it was run: as §1
[10] = molecular target: Serotransferrin (Homo sapiens) (UniProt P02787); details: 500 mM

Serotransferrin (Homo sapiens), sequence (P02787 whole entry): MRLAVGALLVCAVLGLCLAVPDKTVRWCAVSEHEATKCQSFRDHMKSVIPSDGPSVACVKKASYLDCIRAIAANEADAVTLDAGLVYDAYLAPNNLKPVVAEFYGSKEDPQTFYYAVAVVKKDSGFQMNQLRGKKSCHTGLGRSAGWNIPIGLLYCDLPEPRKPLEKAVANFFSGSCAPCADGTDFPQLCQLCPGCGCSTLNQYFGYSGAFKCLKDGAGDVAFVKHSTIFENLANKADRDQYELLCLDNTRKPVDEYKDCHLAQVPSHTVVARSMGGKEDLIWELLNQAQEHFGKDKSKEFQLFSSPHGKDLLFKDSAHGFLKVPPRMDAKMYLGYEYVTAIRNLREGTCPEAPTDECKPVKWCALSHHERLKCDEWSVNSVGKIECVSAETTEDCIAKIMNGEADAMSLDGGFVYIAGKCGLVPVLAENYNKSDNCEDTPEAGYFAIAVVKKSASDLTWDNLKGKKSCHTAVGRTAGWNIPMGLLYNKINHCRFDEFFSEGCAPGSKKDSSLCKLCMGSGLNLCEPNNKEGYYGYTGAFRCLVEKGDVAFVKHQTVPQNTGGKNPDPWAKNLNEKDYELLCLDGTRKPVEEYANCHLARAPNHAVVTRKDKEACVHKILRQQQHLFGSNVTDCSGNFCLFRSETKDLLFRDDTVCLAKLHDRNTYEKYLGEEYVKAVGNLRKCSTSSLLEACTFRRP

## CC(=O)N(O)CCCCCNC(=O)CCC(=O)N(O)CCCCCNC(=O)CCC(=O)N(O)CCCCCNC(=O)c1ccc(C(=O)O)c(O)c1O
[1]
  Fe removed: 18%
[2]
  Fe removed: 3%
[3]
  Ratio: 130

## CC(=O)N(O)CCCCCNC(=O)CCC(=O)N(O)CCCCCNC(=O)CCC(=O)N(O)CCCCCN
[4]
  Fe removed: 5%
[5]
  Ratio: 1

## CC(=O)N(O)CCCCCNC(=O)CCC(=O)N(O)CCCCCNC(=O)CCC(=O)N(O)CCCCCNC(=O)c1cccc(O)c1O
[6]
  Fe removed: 2%
[7]
  Ratio: 180

## O=C(N[C@H]1COC(=O)[C@@H](NC(=O)c2cccc(O)c2O)COC(=O)[C@@H](NC(=O)c2cccc(O)c2O)COC1=O)c1cccc(O)c1O
[8]
  Fe removed: 6%
[3]
  Ratio: 120

## O=C(O)CN(CCN(CC(=O)O)CC(=O)O)CC(=O)O
[9]
  Fe removed: 0%
[10]
  Fe removed: 37%
